The source made the active and inactive calls. The rule behind the calls is not given here.
Key:
[1] = target: Voltage-gated inwardly rectifying potassium channel KCNH2 (Homo sapiens, UniProt Q12809); assay: Displacement of [3H]astemizole from human ERG expressed in HEK293 cells
[2] = target: T1, Adrenergic receptor alpha-1 (Rattus norvegicus, UniProt P15823+P23944+P43140); assay: Displacement of [3H]prazosin from alpha1 adrenergic receptor in rat brain; format: tissue-based
T1 sequence (P15823 whole entry): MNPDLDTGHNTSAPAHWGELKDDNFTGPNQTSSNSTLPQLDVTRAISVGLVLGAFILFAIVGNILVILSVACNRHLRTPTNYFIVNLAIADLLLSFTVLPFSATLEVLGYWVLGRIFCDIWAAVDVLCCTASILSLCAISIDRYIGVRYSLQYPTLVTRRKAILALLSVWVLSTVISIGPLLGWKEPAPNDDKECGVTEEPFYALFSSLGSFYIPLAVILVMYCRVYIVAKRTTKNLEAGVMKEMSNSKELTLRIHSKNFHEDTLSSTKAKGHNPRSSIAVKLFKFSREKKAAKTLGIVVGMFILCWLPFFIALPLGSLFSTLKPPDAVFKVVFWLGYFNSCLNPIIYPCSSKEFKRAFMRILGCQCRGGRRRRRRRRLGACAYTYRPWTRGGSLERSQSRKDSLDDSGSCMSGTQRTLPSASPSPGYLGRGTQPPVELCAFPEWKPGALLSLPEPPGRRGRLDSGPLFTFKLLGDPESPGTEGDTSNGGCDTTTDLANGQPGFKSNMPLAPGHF
T1 sequence (P23944 whole entry): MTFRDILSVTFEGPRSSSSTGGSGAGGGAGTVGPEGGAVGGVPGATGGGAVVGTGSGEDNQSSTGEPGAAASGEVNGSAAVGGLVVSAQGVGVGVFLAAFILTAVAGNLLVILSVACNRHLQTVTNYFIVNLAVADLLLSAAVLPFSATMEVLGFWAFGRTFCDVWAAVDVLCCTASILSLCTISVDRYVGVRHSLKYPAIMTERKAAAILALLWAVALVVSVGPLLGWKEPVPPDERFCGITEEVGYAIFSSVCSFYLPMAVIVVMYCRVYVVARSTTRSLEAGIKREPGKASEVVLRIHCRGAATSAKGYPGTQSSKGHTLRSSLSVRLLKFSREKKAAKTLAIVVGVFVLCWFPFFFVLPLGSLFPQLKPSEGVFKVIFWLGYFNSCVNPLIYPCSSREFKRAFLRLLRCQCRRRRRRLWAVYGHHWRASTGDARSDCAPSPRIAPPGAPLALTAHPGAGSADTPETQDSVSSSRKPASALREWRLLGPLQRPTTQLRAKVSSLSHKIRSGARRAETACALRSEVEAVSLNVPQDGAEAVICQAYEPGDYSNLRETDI
T1 sequence (P43140 whole entry): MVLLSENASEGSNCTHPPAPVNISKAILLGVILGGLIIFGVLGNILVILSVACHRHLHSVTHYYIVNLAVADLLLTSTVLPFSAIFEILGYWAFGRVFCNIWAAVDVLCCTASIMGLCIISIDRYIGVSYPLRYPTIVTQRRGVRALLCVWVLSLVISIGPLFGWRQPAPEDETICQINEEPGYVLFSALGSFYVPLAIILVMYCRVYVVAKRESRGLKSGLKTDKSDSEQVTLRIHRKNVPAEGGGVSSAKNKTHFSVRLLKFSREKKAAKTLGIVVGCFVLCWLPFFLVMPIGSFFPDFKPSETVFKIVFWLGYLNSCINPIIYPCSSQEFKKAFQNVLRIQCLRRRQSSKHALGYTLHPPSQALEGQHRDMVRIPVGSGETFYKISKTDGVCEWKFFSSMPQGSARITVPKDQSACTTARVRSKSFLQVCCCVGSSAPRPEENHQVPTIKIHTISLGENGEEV
How it was run: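 Rat brain membranes; displacement of [3H]-prazosin at 4–6 concentrations, each point in duplicate. IC50 from displacement curves fitted by nonlinear least-squares regression.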

[3] = target: Glutamate NMDA receptor; Grin1/Grin2b (Rattus norvegicus, UniProt P35439+Q00960); assay: Inhibition of rat recombinant NR1/NR2B receptor expressed in Xenopus oocytes assessed as inhibition of glutamate and glycine-induced evoked current by two electrode voltage clamp method; format: cell-based, Oocyte
Rattus norvegicus [4] = assay: Anticonvulsant activity in Sprague-Dawley rat assessed as inhibition of electroshock-induced tonic hind limb extension at 30 mg/kg, ip administered 30 mins before electroshock; format: functional, organism-based; parameters: dose 30 mg/kg; conditions: Hindlimb
How it was run: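 Male Sprague–Dawley rats, 100–125 g, with 1% lidocaine dropped into each conjunctiva before maximal electroshock. Compound given ip in DMSO 30 min before the stimulus. Tested on three consecutive days: untreated on days 1 and 3, compound on day 2. Duration of tonic hind limb extension scored visually. Vehicle served as negative control and carbamazepine 60 mg/kg as positive control. ANOVA with Bonferroni post hoc test.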

[5] = test system: Glutamate receptor ionotropic, NMDA 2B (Rattus norvegicus), Q00960 [E201R]; assay: Inhibition of rat NR1/NR2B(E201R) mutant receptor expressed in Xenopus oocytes at 100 nM by two electrode voltage clamp method; format: cell-based; conditions: Oocyte
[6] = target: Glutamate NMDA receptor; Grin1/Grin2b (Rattus norvegicus) (UniProt P35439+Q00960); assay: Inhibition of rat wild type NR1/NR2B receptor expressed in Xenopus oocytes at 100 nM by two electrode voltage clamp method; format: cell-based; conditions: Oocyte
[7] = test system: Glutamate receptor ionotropic, NMDA 1 (Rattus norvegicus), P35439 [H134A]; assay: Inhibition of rat NR1(H134A)/NR2B mutant receptor expressed in Xenopus oocytes at 100 nM by two electrode voltage clamp method; format: cell-based; conditions: Oocyte
[8] = Half life in rat plasma at 4 mg/kg, iv administered as single dose by LC-MS/MS analysis; format: ADME, organism-based; parameters: dose 4 mg/kg, route intravenous
How it was run: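 Rats, n = 3, fasted overnight and given a single 4 mg/kg iv bolus via the tail vein in 2% dimethyl acetamide/98% 5% hydroxypropyl cyclodextrin. Blood collected into K-EDTA from the orbital plexus at 5, 30, 120 and 240 min. Plasma extracted with cold acetonitrile and analyzed by LC-MS/MS in MRM mode against a standard curve.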

Rattus norvegicus [9] = assay: Effect on locomotor activity in Sprague-Dawley rat at 0.3 mg/kg, ip; format: functional; conditions: route intraperitoneal
How it was run: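 Rats habituated to the test room at least 30 min, then basal horizontal activity recorded 1 h in photobeam activity chambers. Animals then dosed ip and returned to the chamber for 2 h. Vehicle group run each day. Compared with vehicle by ANOVA with Dunnett's post hoc.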

Mus musculus [10] = assay: Effect on motor coordination in mouse at 0.3 mg/kg, ip administered 20 mins prior to test after 5 days by rotarod test; format: ADME, organism-based; parameters: dose 0.3 mg/kg, route intraperitoneal; conditions: in vivo
How it was run: (§1)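 Accelerating rotarod: starts at 5 rpm, then after 10 s ramps 5 to 35 rpm over 5 min; latency to fall recorded automatically. Four trials daily, 25 min apart, for 5 days. On day 5 mice randomised and dosed ip (25% DMSO/75% saline, 5 mL/kg) 20 min before the first trial. Tester blinded; ANOVA with Dunnett's post hoc.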

Mus musculus [11] = assay: Effect on motor coordination in mouse at 0.6 mg/kg, ip administered 20 mins prior to test after 5 days by rotarod test; format: ADME, organism-based; parameters: dose 0.6 mg/kg, route intraperitoneal; conditions: in vivo; how it was run: as §1

Sequence of Voltage-gated inwardly rectifying potassium channel KCNH2 (Q12809 whole entry): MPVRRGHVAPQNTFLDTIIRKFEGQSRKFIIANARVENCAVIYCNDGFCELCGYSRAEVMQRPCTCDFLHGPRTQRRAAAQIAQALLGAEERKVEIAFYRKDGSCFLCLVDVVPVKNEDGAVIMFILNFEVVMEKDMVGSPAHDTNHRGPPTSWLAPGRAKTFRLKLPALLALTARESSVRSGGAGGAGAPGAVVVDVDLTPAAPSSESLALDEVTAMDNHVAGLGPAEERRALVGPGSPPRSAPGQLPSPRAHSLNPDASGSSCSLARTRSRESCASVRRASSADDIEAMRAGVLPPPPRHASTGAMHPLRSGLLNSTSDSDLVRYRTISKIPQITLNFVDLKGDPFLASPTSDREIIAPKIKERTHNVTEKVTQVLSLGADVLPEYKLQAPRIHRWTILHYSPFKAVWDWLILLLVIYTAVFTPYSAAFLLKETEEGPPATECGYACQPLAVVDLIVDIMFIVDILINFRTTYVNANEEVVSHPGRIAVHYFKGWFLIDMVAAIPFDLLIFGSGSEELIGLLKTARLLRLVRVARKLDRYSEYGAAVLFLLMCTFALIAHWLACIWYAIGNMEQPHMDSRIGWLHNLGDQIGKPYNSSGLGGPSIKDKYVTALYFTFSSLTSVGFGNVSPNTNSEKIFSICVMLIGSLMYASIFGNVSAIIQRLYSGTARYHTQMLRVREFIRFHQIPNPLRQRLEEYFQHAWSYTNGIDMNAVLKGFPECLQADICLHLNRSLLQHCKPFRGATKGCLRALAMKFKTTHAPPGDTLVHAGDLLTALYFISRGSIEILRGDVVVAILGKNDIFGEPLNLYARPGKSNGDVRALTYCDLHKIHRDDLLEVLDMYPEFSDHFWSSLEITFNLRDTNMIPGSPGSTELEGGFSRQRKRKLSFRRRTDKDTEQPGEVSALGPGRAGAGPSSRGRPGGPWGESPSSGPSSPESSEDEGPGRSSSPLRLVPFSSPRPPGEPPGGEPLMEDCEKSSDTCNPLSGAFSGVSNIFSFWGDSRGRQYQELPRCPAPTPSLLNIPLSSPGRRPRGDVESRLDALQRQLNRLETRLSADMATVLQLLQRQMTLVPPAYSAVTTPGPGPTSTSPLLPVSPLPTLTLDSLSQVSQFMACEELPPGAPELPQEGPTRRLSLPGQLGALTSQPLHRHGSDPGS

| Compound | IC50 [2] | IC50 [3] | half-life [8] | further results |
| --- | --- | --- | --- | --- |
| CS(=O)(=O)Nc1ccc(OC[C@@H](O)CNCCc2ccc(F)c(F)c2)cc1 | > 10000 nM | 357 nM |  | IC50 [1]: 1630 nM |
| CN(CCc1ccc(Cl)c(Cl)c1)CC(O)COc1ccc(NS(C)(=O)=O)cc1 (racemic) |  |  |  | Activity (Rattus norvegicus [4]): Active; inhibition [5]: 4.2%; inhibition [6]: 67.1%; inhibition [7]: 8.9% |
| CS(=O)(=O)Nc1ccc(OC[C@@H](O)CNCCc2ccc(Cl)cc2)cc1 | 9500 nM | 101 nM |  |  |
| CS(=O)(=O)Nc1ccc(OC[C@@H](O)CNCCc2ccc(Cl)c(F)c2)cc1 | > 10000 nM | 68 nM |  | IC50 [1]: 1910 nM |
| CS(=O)(=O)Nc1ccc(OC[C@@H](O)CN(CCc2ccc(Cl)c(Cl)c2)Cc2ccc(F)c(F)c2F)cc1 | > 10000 nM | 51 nM |  |  |
| CN(CCc1ccc(Cl)c(Cl)c1)C[C@H](O)COc1ccc(NS(C)(=O)=O)cc1 | 1400 nM | 130 nM |  |  |
| CS(=O)(=O)Nc1ccc(OC[C@@H](O)CN(CCc2ccc(Cl)c(Cl)c2)Cc2ccccn2)cc1 |  | 2760 nM | 36 min |  |
| CS(=O)(=O)Nc1ccc(OC[C@@H](O)CN(CCc2ccc(Cl)c(Cl)c2)Cc2ccccc2F)cc1 | > 10000 nM | 80 nM |  |  |
| CS(=O)(=O)Nc1ccc(OC[C@@H](O)CN(CCc2ccc(Cl)c(Cl)c2)Cc2cccc(O)c2)cc1 | > 10000 nM | 238 nM | 36 min |  |
| CS(=O)(=O)Nc1ccc(OC[C@@H](O)CN(CCO)CCc2ccc(Cl)c(Cl)c2)cc1 |  | 122 nM | 36 min | Activity (Rattus norvegicus [4]): Active |
| CCCCN(CCc1ccc(Cl)c(Cl)c1)C[C@H](O)COc1ccc(NS(C)(=O)=O)cc1 | 4900 nM | 421 nM | 36 min |  |
| CS(=O)(=O)Nc1ccc(OC[C@@H](O)CN(CCc2ccc(Cl)c(Cl)c2)Cc2ccccc2O)cc1 | > 10000 nM | 662 nM |  |  |
| C[C@]12N[C@H](Cc3ccccc31)c1ccccc12 [DIZOCILPINE] |  |  |  | Activity (Rattus norvegicus [9]): 38233; Activity (Mus musculus [10]): Toxic; Activity (Mus musculus [11]): Toxic |
| CCN(CCc1ccc(Cl)c(Cl)c1)C[C@H](O)COc1ccc(NS(C)(=O)=O)cc1 | 3500 nM | 96 nM | 36 min |  |
| Cc1ccc(CCNC[C@H](O)COc2ccc(NS(C)(=O)=O)cc2)cc1C | 2200 nM | 207 nM |  | IC50 [1]: 2400 nM |
